Test results taken from ChEMBL document CHEMBL1955820, “Diazeniumdiolated carbamates: a novel class of nitric oxide donors” (Bioorg Med Chem, 2012).

Assays:
[1] = Prodrug activation in human TERT immortalized BJ-5ta cells assessed as intracellular NO-release by measuring increase in fluorescence at 10 uM after 90 mins by DAF-FM diacetate-based fluorescence assay relative to control; format: cell-based; details: htert-bj, 1.5 h
Method in brief: (§1)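 BJ-5ta cells, grown in DMEM:199 medium (4:1) with 10% fetal calf serum, were loaded with 2.5 µM DAF-FM diacetate in HBSS for 30 min at 37 °C, 5% CO2, then rinsed into fresh HBSS. Compound in DMSO was added at 10 µM final for 90 min, with DMSO as control. Fluorescence was read at ex 485/em 525 nm. Mean of 16 independent experiments.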

[2] = test system: U-937; experiment: Drug uptake in human U937 cells by DAF-FM diacetate-based fluorescence assay; format: ADME, cell-based
Method in brief: (§2)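 U937 cells in RPMI 1640 with 10% fetal calf serum at 37 °C, 5% CO2. Probe loading used 2.5 µM DAF-FM diacetate in HBSS for 30 min. Cells were then spun down, rinsed and resuspended in fresh HBSS. Compound in DMSO was added at 10 µM final for 90 min, with DMSO as control. Fluorescence was read at ex 485/em 525 nm.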

[3] = test system: U-937; experiment: Prodrug activation in human U937 cells assessed as intracellular NO-release by measuring increase in fluorescence at 10 uM after 90 mins by DAF-FM diacetate-based fluorescence assay relative to control; format: cell-based; details: u-937, 1.5 h; method in brief: as §2
[4] = Drug uptake in human TERT immortalized BJ-5ta cells by DAF-FM diacetate-based fluorescence assay; format: ADME, cell-based; details: htert-bj; method in brief: as §1
[5] = Prodrug activation in PBS assessed as production of nitrous oxide per mol of prodrug by gas chromatography in presence of GSH; details: buffer
Method in brief: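 Glutathione-activated release in pH 7.4 buffer with 3.6–3.9 mM GSH and 50 µM DTPA, argon-sparged, at 37 °C. Prodrug was injected from a 10 mM DMSO stock. N2O was measured by GC with electron capture detection on a packed ShinCarbon column: 90 to 200 °C at 20 °C/min, He carrier 30 mL/min.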

Drug uptake [2] | fold change (FC) [3] | Drug metabolism [5] | SMILES | fold change (FC) [1] | Drug uptake [4]
Active | 5.56 | – | CC(=O)OCO/N=[N+](\[O-])N(C(=O)OC(C)(C)C)C(C)C | 7.29 | Active
Active | 10.5 | 0.02 mol/mol | CC(C)N(C(=O)OC(C)(C)C)/[N+]([O-])=N/Oc1ccc([N+](=O)[O-])cc1[N+](=O)[O-] | 49.67 | Active

SMILES | Drug uptake [2] | fold change (FC) [3] | Drug metabolism [5] | fold change (FC) [1] | Drug uptake [4]
CCOC(=O)N1CCN(/[N+]([O-])=N/Oc2ccc([N+](=O)[O-])cc2[N+](=O)[O-])CC1 | – | 2.64 | – | 5.48 | –
